High-throughput results from PubChem.
Shown are actives, neighbours in structure and some others; about 3.4% of the full set was active somewhere.
rRNA inh HTS: inhibitors of bacterial rRNA selective over humanized ribosomes; GFP signal change (wild-type ribosome), % (test concentration not listed); hit rate 1.6% among 350,000; E. coli WT GFP vs humanized-ribosome RFP mutants, fluorescence, 24 h; hits give low values; DMSO median 0, no signal -100;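 active = significant combined selectivity score with lowered wild-type GFP, culture density cut under 30%, mutant RFP and density less affected; inactive = any of these conditions unmet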
E-selectin induc: E-selectin induction on HUVECs; P16581; HUVEC E-selectin immunofluorescence imaging; normalized: neutral wells 0, TNF-alpha wells 100; activation, % at 7.58 µM; hit rate 0.37% among 260,000; AID 686992;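 active = mean E-selectin-positive cell signal at least 10% of the positive control, reached in at least 60% of replicates, without over 20% cell loss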
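Test system – human umbilical vein endothelial cells (HUVEC), E-selectin induction · Input – 3,000 HUVEC seeded per well · Buffer or medium – EGM-2, gelatin · Compound dosing – single-point compound dose · Detection – immunofluorescence imaging · Measure – percent E-selectin-positive cells · Controls – TNF-alpha high, DMSO low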
ERAP1 HTS inh: blocks human ERAP1 aminopeptidase activity; Q9NZ08; recombinant ERAP1, Leu-AMC fluorescence, 60 min; inhibition, % at 10.7 µM; hit rate 0.15% among 340,000;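 active = mean replicate inhibition of at least 30%, or all replicates individually reaching that 30% level; inactive = mean below 30% and not every replicate reaching it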;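 note: 0% = neutral control wells and 100% = L-leucinethiol positive control wells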
MLL AF4-AF9 inh: MLL-AF4/AF9 protein interaction inhibition; P42568; inhibition, % at 10 µM; hit rate 0.47% among 350,000; AlphaScreen, biotin-AF4 peptide binding to FLAG-AF9; AID 651704;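 active = every replicate reaching a set inhibition limit, whatever the replicate mean, cut at about 25% in these data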;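 note: 0% = plate neutral control median and 100% = total signal loss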
Target sequence (P42568 whole entry, looked up): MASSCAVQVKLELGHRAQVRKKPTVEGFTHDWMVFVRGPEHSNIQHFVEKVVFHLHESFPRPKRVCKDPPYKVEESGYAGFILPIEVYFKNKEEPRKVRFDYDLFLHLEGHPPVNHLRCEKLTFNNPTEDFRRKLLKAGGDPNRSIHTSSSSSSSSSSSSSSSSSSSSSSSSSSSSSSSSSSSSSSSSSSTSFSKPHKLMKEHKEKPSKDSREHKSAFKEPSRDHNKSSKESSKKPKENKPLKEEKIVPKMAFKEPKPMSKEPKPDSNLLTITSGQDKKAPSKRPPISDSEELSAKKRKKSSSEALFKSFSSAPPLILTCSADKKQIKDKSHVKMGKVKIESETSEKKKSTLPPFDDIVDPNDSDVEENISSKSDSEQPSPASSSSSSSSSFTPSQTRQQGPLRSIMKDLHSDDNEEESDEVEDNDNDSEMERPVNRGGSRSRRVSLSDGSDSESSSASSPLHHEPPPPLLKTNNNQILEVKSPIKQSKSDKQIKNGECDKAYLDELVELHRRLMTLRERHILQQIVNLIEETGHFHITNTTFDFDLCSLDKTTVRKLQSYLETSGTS
S100A4 MyoIIA: blocks human S100A4 binding to myosin IIA peptide; AID 652163; hit rate 0.14% among 360,000; inhibition, % at 10.7 µM; S100A4/TAMRA-MyoIIA peptide fluorescence polarization;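 active = mean inhibition of at least 70% across replicates, with every replicate also reaching that level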
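Test system: S100A4 monomer protein; Medium: HEPES pH 7.2 with CaCl2, KCl, NaCl, DTT, Triton; Probe or stimulus: TAMRA-labelled myosin IIA heavy-chain peptide probe, 5 nM; Doses: one dose per compound; Times: polarization read 5 min after assay mix addition, stable 5–60 min; Benchmarks: neutral control DMSO, positive control TFP.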
SIRT5 inh: sirtuin-5 (human) deacylase inhibition. hit rate 1.1% among 330,000. inhibition, % at 15 µM. Purified SirT5, succinyl-peptide AMC, trypsin-coupled fluorescence. AID 652115. Q9NXA8; in the data active = inhibition above about 15%
Starred values were filed as active, the others as inactive; / = no result shown.

SMILES	rRNA inh HTS	E-selectin induc	ERAP1 HTS inh	MLL AF4-AF9 inh	S100A4 MyoIIA	SIRT5 inh
COc1ccc2c3c([nH]c2c1)[C@@H](CO)N(C(C)=O)CC31CN(C(=O)c2cccc(F)c2)C1	-1	/	/	/	/	/
O=C(Cc1ccccn1)NCC[C@H]1CC[C@@H](NC(=O)Nc2ccc(Cl)cc2)[C@@H](CO)O1	1	0	3	-20	28	3
CCOc1ccc(CN2CCN(C(=O)c3cccc(F)c3)CC2)cc1	-9	/	1	5	-9	19*
COc1ccc(-n2c(CN3CCN(Cc4ccccc4)CC3)nc3ccc([N+](=O)[O-])cc3c2=O)c(OC)c1	6	0	/	2	0	35*
COc1ccc2cc(C[C@@H]3CC[C@@H](CO)O3)ccc2c1	-23*	0	/	-2	-1	/
Cc1cc2cc(CNS(=O)(=O)c3ccc4ccccc4c3)ccc2n1C	-7	/	4	2	61	12
CCN(CC(=O)Nc1ccccc1C(F)(F)F)C(=O)c1ccc2c(=O)n3c(nc2c1)CCC3	5	0	1	0	-1	22*
CN(CCOc1ccccc1)C(=O)c1ccc(OC2CCN(C(=O)C3CC3)CC2)cc1	-19*	0	0	-1	0	12
O=C(Cc1ccc(Cl)cc1)Nc1cc(S(=O)(=O)N2CCOCC2)ccc1N1CCCC1	-26*	-2	1	3	-2	2
C[C@@H]1CN([C@@H](C)CO)C(=O)c2cc(NS(C)(=O)=O)ccc2O[C@@H](C)CCCCO[C@H]1CN(C)Cc1ccc(C(F)(F)F)cc1	1	0	-3	0	-5	12
CC(C)CC#Cc1ccc2c(c1)O[C@H](CN(C)C(=O)NC(C)C)[C@H](C)CN([C@H](C)CO)S2(=O)=O	-7	0	0	-1	-4	9
CCOC(=O)C1=C(C)N=c2sc(=Cc3cc(Cl)c(OCC(=O)O)c(OC)c3)c(=O)n2C1c1ccccc1Cl (centres undefined)	8	0	-5	18	-9	24*
Cc1c(CCC(=O)O)c(=O)oc2c(C)c3occ(-c4ccc(Br)cc4)c3cc12	-16*	/	4	-2	6	10
Cn1ccnc1SC(C(=O)O)c1ccccc1 (centres undefined)	8	/	2	-3	-17	102*
C[C@@H]1CN([C@@H](C)CO)C(=O)c2cccc(NC(=O)Nc3ccccc3)c2O[C@@H]1CN(C)S(=O)(=O)c1ccc(Cl)cc1	-25*	0	-1	1	-3	5
C[C@@H]1CCCCO[C@@H](CN(C)S(=O)(=O)c2ccc(Cl)cc2)[C@H](C)CN([C@@H](C)CO)C(=O)c2cc(N(C)C)ccc2O1	-8	0	/	/	/	/
O=C(C[C@H]1C=C[C@H](NS(=O)(=O)c2ccc(F)cc2)[C@@H](CO)O1)NC1CCC1	4	0	-5	-5	3	-5
Cc1c(CC(=O)O)c(=O)oc2cc3occ(-c4ccccc4)c3cc12	-19*	0	-2	-1	-2	-2
COc1ccc2c3c(n(C)c2c1)[C@@H](CO)N(C(=O)Nc1ccc(F)cc1)CC31CCN(Cc2cccnc2)CC1	-2	0	/	39*	/	/
COc1ccc(S(=O)(=O)Nc2ccc3c(c2)C(=O)N([C@H](C)CO)C[C@H](C)[C@H](CN(C)S(=O)(=O)c2ccc(Cl)cc2)OCCCC[C@H](C)O3)cc1	1	0	0	1	-3	16*
COc1ccc2c3c([nH]c2c1)[C@@H](CO)N(C(=O)C1CC1)CC31CN(C(=O)c2ccncc2)C1	-2	0	6	1	6	1
Cc1oc(-c2ccc(Cl)cc2)cc1C(=O)/C(C#N)=C/Nc1ccccc1	-25*	/	-1	1	-12	-7
CCOC(=O)Cn1c2[n+](c3ccccc31)CC(O)CS2 (centres undefined)	5	/	78*	-6	4	0
COc1cc(C(=O)NC(=S)NNC(=O)c2ccc3c(c2)OCO3)cc(OC)c1OC	-23*	0	2	-4	6	10
COc1ccc2c3c([nH]c2c1)[C@@H](CO)NCC31CCN(C(=O)C2CCCC2)CC1	-2	0	-2	-1	0	8
SMILES	rRNA inh HTS	E-selectin induc	ERAP1 HTS inh	MLL AF4-AF9 inh	S100A4 MyoIIA	SIRT5 inh
O=C(CCCN1C(=O)/C(=C\c2ccccc2)SC1=S)Nc1ccc(O)cc1C(=O)O	-21*	/	36*	1	0	-1
C[C@@H]1CCCCO[C@@H](CN(C)Cc2ccc(C(=O)O)cc2)[C@@H](C)CN([C@H](C)CO)C(=O)c2cc(NS(=O)(=O)c3ccc(Cl)cc3)ccc2O1	3	0	2	-3	-6	7
CCC(=O)Nc1sc(Cc2ccccc2)c(C)c1C(N)=O	-51	6	3	0	3	0
C[C@H]1CN([C@@H](C)CO)S(=O)(=O)c2ccc(C#CC3CC3)cc2O[C@@H]1CN(C)C(=O)c1ccccn1	-4	0	-1	-1	1	0
COc1ccc(CN(C)C[C@H]2Oc3ccc(NS(=O)(=O)c4c(C)noc4C)cc3CC(=O)N([C@@H](C)CO)C[C@H]2C)cc1	-3	0	0	-3	5	-1
Cc1ccc(S(=O)(=O)N2C[C@@H](O)COC[C@@H]3O[C@@H](CC(=O)NCCN4CCCCC4)CC[C@H]32)cc1	3	0	3	-2	4	-4
CC(C)[N+]1=C2C=CC=CC=C2SC12C([N+](=O)[O-])=CC(=[N+]([O-])[O-])C=C2[N+](=O)[O-] (centres undefined)	8	0	2	29*	-9	4
CCCC#Cc1ccc([C@@H]2[C@H](CO)N3CCCCN(CC4CCOCC4)C[C@@H]23)cc1	6	0	0	6	-2	1
O=C(Cc1cccs1)N/N=C/c1ccccn1	8	7	-3	-5	3	3
CC1=C(C(=O)N2CCOCC2)CC(CC(=O)NC2CC2)C(=O)N1CCC1=CCCCC1 (centres undefined)	11	4	/	-2	-2	17*
C[C@H](CO)N1C[C@H](C)[C@H](CN(C)C(=O)Nc2cccc3ccccc23)Oc2c(NS(=O)(=O)c3cccs3)cccc2C1=O	-3	0	-1	0	-16	2
O=C(Cc1cccnc1)N1CC(=O)N2[C@H](C1)[C@H](c1ccc(/C=C/c3ccccc3)cc1)[C@@H]2CO	3	0	-1	20	4	2
COc1cccc(S(=O)(=O)N(C)C[C@@H]2Oc3ncc(-c4cccc(C(F)(F)F)c4)cc3C(=O)N([C@H](C)CO)C[C@@H]2C)c1	-3	0	2	-1	1	20*
COc1ccc(NC(=O)Nc2ccc3c(c2)CC(=O)N([C@@H](C)CO)C[C@H](C)[C@H](CN(C)S(=O)(=O)c2ccc(C)cc2)O3)cc1	-1	/	/	/	/	/
Cc1ccc([C@H]2C[C@H](O)[C@@H](n3cc(COC(=O)c4ccccc4)nn3)CN2C(=O)c2cccs2)cc1	-7	0	0	-1	6	17*
